Experimental data published in ChEMBL document CHEMBL3045347, “Natural products-based insecticidal agents 5. Design, semisynthesis and insecticidal activity of novel 4'-substituted benzenesulfonate derivatives of 4-deoxypodophyllotoxin against Mythimna separata Walker in vivo” (2010).
Calls of active or inactive are those of the source. No cut-off for these calls is given here.

Key:
Mythimna separata [1] = assay: In vivo insecticidal activity against pre-third-instar larval stage of Mythimna separata (Oriental armyworm) in corn leaves assessed as corrected mortality rate at 1 mg/ml treated for 3 secs before larval infestation on corn leaves measured after 30 days by leaf-dipping method; type: functional; conditions: 720 h
Summary of the method: (§1)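 Leaf-dipping bioassay on pre-third-instar Mythimna separata larvae, with compounds applied at 1 mg/mL. Toosendanin, a commercial insecticide from Melia azedarach, served as the positive control.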

Mythimna separata [2] = assay: In vivo insecticidal activity against pre-third-instar larval stage of Mythimna separata (Oriental armyworm) in corn leaves assessed as corrected mortality rate at 1 mg/ml treated for 3 secs before larval infestation on corn leaves measured after 20 days by leaf-dipping method; type: functional; conditions: 480 h; summary of the method: as §1
Mythimna separata [3] = assay: In vivo insecticidal activity against pre-third-instar larval stage of Mythimna separata (Oriental armyworm) in corn leaves assessed as induction of molting to abnormal pupae at 1 mg/ml treated for 3 secs before larval infestation on corn leaves measured after 48 hr by leaf-dipping method; type: functional, organism-based; summary of the method: as §1
Mythimna separata [4] = assay: In vivo insecticidal activity against pre-third-instar larval stage of Mythimna separata (Oriental armyworm) in corn leaves assessed as reduction in larval movement at 1 mg/ml treated for 3 secs before larval infestation on corn leaves measured after 24 hr by leaf-dipping method; type: functional, organism-based; summary of the method: as §1
Mythimna separata [5] = assay: In vivo insecticidal activity against pre-third-instar larval stage of Mythimna separata (Oriental armyworm) in corn leaves assessed as induction of loss of body liquid at 1 mg/ml treated for 3 secs before larval infestation on corn leaves measured after 48 hr by leaf-dipping method; type: functional, organism-based; summary of the method: as §1
Mythimna separata [6] = assay: In vivo insecticidal activity against pre-third-instar larval stage of Mythimna separata (Oriental armyworm) in corn leaves assessed as inhibition of adult emergence at 1 mg/ml treated for 3 secs before larval infestation on corn leaves by leaf-dipping method; type: functional, organism-based; summary of the method: as §1
Mythimna separata [7] = assay: In vivo insecticidal activity against pre-third-instar larval stage of Mythimna separata (Oriental armyworm) in corn leaves assessed as induction of larval immobility at 1 mg/ml treated for 3 secs before larval infestation on corn leaves measured after 48 hr by leaf-dipping method; type: functional, organism-based; summary of the method: as §1
Mythimna separata [8] = assay: In vivo insecticidal activity against pre-third-instar larval stage of Mythimna separata (Oriental armyworm) in corn leaves assessed as corrected mortality rate at 1 mg/ml treated for 3 secs before larval infestation on corn leaves measured after 10 days by leaf-dipping method; type: functional; conditions: 240 h; summary of the method: as §1
Mythimna separata [9] = assay: In vivo insecticidal activity against pre-third-instar larval stage of Mythimna separata (Oriental armyworm) in corn leaves assessed as inhibition of larval pupation at 1 mg/ml treated for 3 secs before larval infestation on corn leaves by leaf-dipping method; type: functional, organism-based; summary of the method: as §1

Row | SMILES | mortality at 1000 µg/mL (Mythimna separata [1]) [%] | mortality at 1000 µg/mL (Mythimna separata [2]) [%] | Activity (Mythimna separata [3]) | Activity (Mythimna separata [4]) | Activity (Mythimna separata [5]) | Activity (Mythimna separata [6]) | Activity (Mythimna separata [7]) | mortality at 1000 µg/mL (Mythimna separata [8]) [%] | Activity (Mythimna separata [9])
1 | COc1cc([C@@H]2c3cc4c(cc3C[C@H]3COC(=O)[C@@H]32)OCO4)cc(OC)c1OS(=O)(=O)c1ccc(Cl)cc1 | 25 | 10.3 | Active | Active | Active | Active | Active | 10 | Active
2 | COc1cc([C@@H]2c3cc4c(cc3C[C@H]3COC(=O)[C@@H]32)OCO4)cc(OC)c1OC [DESOXYPODOPHYLLOTOXIN] | 39.3 | 20.7 | Active | Active | Active | Active | Active | 16.7 | Active
3 | COc1cc([C@@H]2c3cc4c(cc3C[C@H]3COC(=O)[C@@H]32)OCO4)cc(OC)c1OS(=O)(=O)c1ccc(Cl)c([N+](=O)[O-])c1 | 42.9 | 20.7 | Active | Active | Active | Active | Active | 3.3 | Active
4 | COc1cc([C@@H]2c3cc4c(cc3C[C@H]3COC(=O)[C@@H]32)OCO4)cc(OC)c1OS(=O)(=O)c1ccccc1 | 35.7 | 13.8 | Active | Active | Active | Active | Active | 16.7 | Active
5 | COc1ccc(S(=O)(=O)Oc2c(OC)cc([C@@H]3c4cc5c(cc4C[C@H]4COC(=O)[C@@H]43)OCO5)cc2OC)cc1 | 46.4 | 37.9 | Active | Active | Active | Active | Active | 33.3 | Active
6 | COc1cc([C@@H]2c3cc4c(cc3C[C@H]3COC(=O)[C@@H]32)OCO4)cc(OC)c1OS(=O)(=O)c1ccc(Br)cc1 | 50 | 31 | Active | Active | Active | Active | Active | 20 | Active
7 | CCc1ccc(S(=O)(=O)Oc2c(OC)cc([C@@H]3c4cc5c(cc4C[C@H]4COC(=O)[C@@H]43)OCO5)cc2OC)cc1 | 35.7 | 27.6 | Active | Active | Active | Active | Active | 13.3 | Active
8 | CC(=O)O[C@@H]1C[C@H](O)[C@@]23CO[C@@H](O)[C@]1(C)[C@@H]2C[C@@H](O)[C@]1(C)[C@@H]3C(=O)[C@H](OC(C)=O)[C@@]2(C)[C@H](c3ccoc3)C[C@H]3O[C@]321 [TOOSENDANIN] | 46.4 | 34.5 |  |  |  |  |  | 30 | 
9 | COc1cc([C@@H]2c3cc4c(cc3C[C@H]3COC(=O)[C@@H]32)OCO4)cc(OC)c1OS(=O)(=O)c1ccc(C)cc1 | 21.4 | 10.3 | Active | Active | Active | Active | Active | 3.3 | Active
10 | COc1cc([C@@H]2c3cc4c(cc3C[C@H]3COC(=O)[C@@H]32)OCO4)cc(OC)c1OS(=O)(=O)c1cccc([N+](=O)[O-])c1 | 60.7 | 27.6 | Active | Active | Active | Active | Active | 26.7 | Active
11 | COc1cc([C@@H]2c3cc4c(cc3C[C@H]3COC(=O)[C@@H]32)OCO4)cc(OC)c1O [4'-DEMETHYLDEOXYPODOPHYLLOTOXIN] | 21.4 | 13.8 | Active | Active | Active | Active | Active | 10 | Active
